Measured values collected from several papers.
Target: Ephrin type-B receptor 1 (EPHB1, Homo sapiens, UniProt P54762)
One construct used (P54762 18-984): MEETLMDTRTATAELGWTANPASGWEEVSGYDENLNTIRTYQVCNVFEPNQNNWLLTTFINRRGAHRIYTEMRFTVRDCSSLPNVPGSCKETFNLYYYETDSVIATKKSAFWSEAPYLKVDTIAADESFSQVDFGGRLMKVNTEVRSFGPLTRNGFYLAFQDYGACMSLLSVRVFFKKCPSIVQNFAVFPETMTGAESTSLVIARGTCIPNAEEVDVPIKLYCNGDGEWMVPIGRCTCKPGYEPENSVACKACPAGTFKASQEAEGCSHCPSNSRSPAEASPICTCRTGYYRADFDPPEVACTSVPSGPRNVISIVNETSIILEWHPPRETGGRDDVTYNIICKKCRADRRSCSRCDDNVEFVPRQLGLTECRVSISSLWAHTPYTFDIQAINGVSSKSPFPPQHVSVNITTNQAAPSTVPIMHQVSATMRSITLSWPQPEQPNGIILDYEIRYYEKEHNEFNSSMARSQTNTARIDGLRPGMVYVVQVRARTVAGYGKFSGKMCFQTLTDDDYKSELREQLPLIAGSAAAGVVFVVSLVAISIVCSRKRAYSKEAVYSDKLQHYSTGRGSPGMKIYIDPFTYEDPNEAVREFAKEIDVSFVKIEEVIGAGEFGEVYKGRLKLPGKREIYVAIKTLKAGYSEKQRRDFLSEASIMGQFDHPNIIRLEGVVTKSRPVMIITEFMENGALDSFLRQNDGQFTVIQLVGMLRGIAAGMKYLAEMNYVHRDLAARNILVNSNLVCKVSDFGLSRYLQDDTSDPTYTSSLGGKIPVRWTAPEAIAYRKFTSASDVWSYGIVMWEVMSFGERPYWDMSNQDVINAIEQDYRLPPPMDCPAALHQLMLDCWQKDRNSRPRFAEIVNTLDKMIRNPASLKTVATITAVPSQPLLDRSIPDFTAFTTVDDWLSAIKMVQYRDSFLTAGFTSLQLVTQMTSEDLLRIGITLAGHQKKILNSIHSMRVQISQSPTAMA

O=C(NC[C@@H]1[C@H]2CN(C(=O)OCc3cc(C(F)(F)F)cc(C(F)(F)F)c3)C[C@@H]12)c1ccc2[nH]nnc2c1  remaining binding (cell-free assay, competition with immobilised ligand; 1 µM): 100%
CC(C)(C)c1nc(-c2cccc(NS(=O)(=O)c3c(F)cccc3F)c2F)c(-c2ccnc(N)n2)s1  remaining activity (enzyme activity, inhibitor, radiometric; 1 µM): 94%
CO[C@@H](C)c1c(Nc2ccc([C@@H](N(C)C(=O)C3CCS(=O)(=O)CC3)C(F)(F)F)cc2)cnc2cc(Cl)nn12  remaining binding (cell-free assay, competition with immobilised ligand; 1 µM): 92%
CCN(CC)CCNC(=O)c1c(C)[nH]c(/C=C2\C(=O)Nc3ccc(F)cc32)c1C  inhibition (enzyme activity, inhibitor; 10 µM): 91%
CC(=O)c1c(NS(C)(=O)=O)c2cc(-c3ccc(Cl)cc3)c(-c3ccc(Cl)cc3Cl)nc2n(C)c1=O  remaining binding (cell-free assay, competition with immobilised ligand; 1 µM): 100%
O=C(Nc1cnn(-c2csc(C(=O)NC3COC3)c2)c1)Nc1ccccc1Cl  remaining activity (enzyme activity, inhibitor; 5 µM): 100%
Cc1ccc(C(=O)NCc2ccsc2)cc1C#Cc1cn(C(C)C)c2ncnc(N)c12  activity vs control (enzyme activity, inhibitor; 1 µM): 12%
O=C(Nc1ccc(Oc2ccc(F)cc2)cc1)N1CCc2ncccc2[C@H]1c1ccc(F)cc1  remaining binding (cell-free assay, competition with immobilised ligand; 1 µM): 100%
Cc1cnc(NC2CCOCC2)nc1-n1cnc(C(=O)NC(CN)c2cc(F)cc(Cl)c2)c1 (stereo not shown)  remaining activity (enzyme activity, inhibitor, radiometric; 1 µM): 125%
CC(C)(O)[C@H]1CC[C@H](Nc2ccc3ncc(-c4cccc(C(F)(F)F)c4)n3n2)CC1  remaining activity (enzyme activity, inhibitor; 1 µM): 85%
COc1cc(/C=C/C(=O)CC(=O)/C=C/c2ccc(O)c(OC)c2)ccc1O  activity vs control (enzyme activity, inhibitor; 1 µM): 100%
Clc1ccc(Nc2nnc(Cc3ccncc3)c3ccccc23)cc1  remaining signal (cell-free assay; 0.5 µM): 107%
CCC(=N\O)/C(C)=C/c1ccc(F)cc1  remaining binding (cell-free assay, competition with immobilised ligand; 1 µM): 100%
O=C1Nc2ccc(Cl)cc2C1=Cc1cc(Cl)c(O)c(Cl)c1  remaining signal (cell-free assay; 0.5 µM): 91%
Cn1c(=O)n(-c2ccc(C(C)(C)C#N)cc2)c2c3cc(-c4cnc5ccccc5c4)ccc3ncc21  remaining activity (enzyme activity, inhibitor; 10 µM): 133%
Cc1ccc(NC(=O)c2ccc(C)c(C(F)(F)F)c2)cc1C#Cc1nn(C2CCC(O)CC2)c2ncnc(N)c12 (stereo not shown)  remaining signal (cell-free assay; 10 µM): -1%
CNCc1ccccc1-c1csc([C@@H](C)Nc2nc(C)nc3cc(OC)c(OC)cc23)c1  remaining binding (cell-free assay, competition with immobilised ligand; 1 µM): 100%
O=C(Nc1cnn(-c2csc(C(=O)NC3COC3)c2)c1)Nc1c(F)cccc1Cl  remaining activity (enzyme activity, inhibitor; 5 µM): 96.1%
COc1cc(Nc2cnc(C#N)c(O[C@H](C)CN(C)C)n2)ncc1-c1cnn(C)c1  remaining activity (enzyme activity, inhibitor, radiometric; 10 µM): 71%
COc1cc(Nc2c(C#N)cnc3cc(OCCCN4CCN(C)CC4)c(OC)cc23)c(Cl)cc1Cl  remaining signal (cell-free assay; 0.5 µM): 11.8%
CNC(=O)c1cc2c(Oc3ccc(NC(=O)C4(C(=O)Nc5ccc(F)cc5)CC4)cc3)ccnc2cc1OC  inhibition (enzyme activity, inhibitor, radiometric; 1 µM): 99%
COc1cc(-c2cc(-c3ccc(N4CCNCC4)cc3)cnc2C)cc(OC)c1OC  inhibition (enzyme activity, inhibitor; 0.1 µM): 5%
N#CCCc1ccc2c(c1)-c1[nH]c3ccc([N+](=O)[O-])cc3c1CC(=O)N2  remaining signal (cell-free assay; 0.5 µM): 99.1%
Cc1ccc(Nc2nccc(N(C)c3ccc4c(C)n(C)nc4c3)n2)cc1S(N)(=O)=O  inhibition (enzyme activity, inhibitor; 0.3 µM): 8%
O=C(O)[C@H]1[C@H](Cn2nnc3ccccc3c2=O)CC[C@@H]1C(=O)c1ccc(OCCC2CCOCC2)cc1  remaining binding (cell-free assay, competition with immobilised ligand; 1 µM): 100%
COc1cc2ncnc(Nc3ccc(Oc4ccccc4)cc3C)c2cc1OC  inhibition (enzyme activity, inhibitor; 1 µM): 6%
Oc1cccc(-c2nc(N3CCOCC3)c3oc4ncccc4c3n2)c1  remaining activity (enzyme activity, inhibitor; 10 µM): 131%
O=C(N1CCS(=O)(=O)CC1)N1C[C@H](c2ccc(OC(F)(F)F)cc2)C[C@H](c2nc(C3CC3)no2)C1  remaining binding (cell-free assay, competition with immobilised ligand; 1 µM): 100%
